Active and inactive are the calls of the source. The calls are words filed in the database; no cut-off is given here.
Experiments:
Plasmodium yoelii [1] = test: In vivo antimalarial activity as MST of 1 week in chloroquine-resistant Plasmodium yoelii nigerienses infected Swiss Albino mice (Mus musculus) at 10 mg/kg chloroquine; assay type: functional
Plasmodium berghei [2] = test: Heme content in chloroquine-sensitive Plasmodium berghei; assay type: functional
Plasmodium yoelii [3] = test: In vivo resistance reversal in chloroquine-resistant Plasmodium yoelii nigeriensis infected Swiss Albino mice (Mus musculus); range is 1-2%; assay type: functional
Plasmodium berghei [4] = test: Evaluated for the Heme oxygenase (Values are mean +/- SD of 4 separate observations. Specific activity in nmol/h/mg protein) in chloroquine-resistant Plasmodium berghei; assay type: functional
How it was run: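 Mastomys carrying CQ-resistant P. berghei were dosed orally at 15 mg/kg for 10 days. Untreated CQ-resistant and CQ-sensitive parasites served as reference samples. Parasites were isolated by density-gradient centrifugation and saponin lysis. Heme oxygenase was followed as bilirubin formation in the post-mitochondrial fraction and expressed as nmol/h/mg protein.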

Plasmodium yoelii [5] = test: Heme content after 10 days in chloroquine-resistant Plasmodium yoelii at 15 mg/kg; assay type: functional
[6] = system: Plasmodium yoelii nigeriensis; test: Inhibition of heme oxygenase in Plasmodium yoelii nigeriensis isolated from infected mice (Mus musculus) (oral); assay type: functional
How it was run: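 Swiss albino mice carried P. yoelii nigeriensis tolerant to CQ up to 120 mg/kg. They received compound orally at 15 mg/kg body wt for 5 days. Parasites were then isolated from blood by density gradient centrifugation and saponin lysis, and enzyme inhibition was measured as percent inhibition.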

Plasmodium berghei [7] = test: (§1) In vivo pretreatment parasitemia in chloroquine-resistant Plasmodium berghei infected Mastomys coucha; range 4-5%; assay type: functional
Plasmodium yoelii [8] = test: In vivo resistance reversal agent in chloroquine-resistant Plasmodium yoelii nigerienses infected Swiss Albino mice (Mus musculus). Parasitemia observed on day 6-10 of treatment in Group III NI denotes nil inhibition; assay type: functional, organism-based
Plasmodium berghei [9] = test: In vivo resistance reversal at day 10 against chloroquine-resistant Plasmodium berghei infected Mastomys coucha at 10 mg/kg; range 20-22; assay type: functional
Plasmodium yoelii [10] = test: In vivo resistance reversal (control MST = 1 week) in chloroquine-resistant Plasmodium yoelii nigerienses infected Swiss Albino mice (Mus musculus); assay type: functional
Plasmodium berghei [11] = test: In vivo antimalarial activity as parasitaemia at day 17 in chloroquine-resistant Plasmodium berghei infected Mastomys coucha treated to day 10; range >25-30%; assay type: functional
Plasmodium berghei [12] = test: In vivo antimalarial activity as parasitemia at day 17 in chloroquine-resistant Plasmodium berghei infected Mastomys coucha treated to day 10; range 25-30%; assay type: functional
Plasmodium yoelii [13] = test: In vivo antimalarial activity as survivors after 1 month in chloroquine-resistant Plasmodium yoelii nigeriensis infected Swiss Albino mice (Mus musculus) at 15 mg/kg combined with 10 mg/kg chloroquine; assay type: functional
Plasmodium berghei [14] = test: In vivo antimalarial activity as parasitemia at day 10 in chloroquine-resistant Plasmodium berghei infected Mastomys coucha at 15 mg/kg; range 20-22%; assay type: functional
Plasmodium berghei [15] = test: Hemozoin formation in chloroquine-sensitive Plasmodium berghei
Mus musculus = organism: Mus musculus; test: In Vitro inhibition of Heme Oxygenase in Plasmodium yoelii (host) at concentration 50 uM; assay type: functional
How it was run: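 In vitro heme oxygenase, cell-free: post-mitochondrial fractions of P. yoelii parasites and of infected host liver. Test compounds at 10-100 µM were preincubated 10 min in the assay system before the enzyme reaction started. Activity was followed as bilirubin formation and expressed as % inhibition.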

Plasmodium berghei [16] = test: In vivo antimalarial activity as parasitemia at day 10 in chloroquine-resistant Plasmodium berghei infected Mastomys coucha at 10 mg/kg; range 15-17%; assay type: functional
Plasmodium yoelii [17] = test: In vivo resistance reversal agent in chloroquine-resistant Plasmodium yoelii nigerienses infected Swiss Albino mice (Mus musculus). Parasitemia observed on day 6-10 of treatment in Group IV;range is 80-70%; assay type: functional
Plasmodium yoelii [18] = test: (§2) In vivo antimalarial activity as parasitemia at day 17 in chloroquine-resistant Plasmodium yoelii nigerienses infected Swiss Albino mice (Mus musculus) treated at day 10; No survivors; assay type: functional, organism-based
Plasmodium berghei [19] = test: In vivo resistance reversal after 1 month in chloroquine-resistant Plasmodium berghei infected Mastomys coucha at 15 mg/kg on day 10; No inhibition
Plasmodium yoelii [20] = test: Heme content in chloroquine-resistant Plasmodium yoelii; assay type: functional
Plasmodium berghei [21] = test: as §1; assay type: functional; remark: listed apart in the source
[22] = system: Plasmodium yoelii nigeriensis; test: In Vitro inhibition of Heme Oxygenase in Cell-free parasite Plasmodium yoelii at concentration 10 uM; assay type: functional
How it was run: (§3)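 Heme oxygenase activity was measured as bilirubin formation in a post-mitochondrial fraction. The parasite enzyme came from cell-free P. yoelii, isolated from infected blood by density gradient centrifugation and saponin lysis. The host enzyme came from infected liver. Compounds were tested at 10–100 µM and preincubated for 10 min before the reaction was started.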

[23] = system: Plasmodium yoelii nigeriensis; test: In Vitro inhibition of Heme Oxygenase in Cell-free parasite Plasmodium yoelii at concentration 10 uM;NI denotes nil inhibition; assay type: functional; how it was run: as §3
Plasmodium yoelii [24] = test: as §2; assay type: functional, organism-based; remark: listed apart in the source
Plasmodium berghei [25] = test: as §1; assay type: functional; remark: listed apart in the source
[26] = target: T1, Glutathione S-transferase (Plasmodium yoelii yoelii) (UniProt Q7REH6); test: Inhibition of Glutathione S-transferase in Plasmodium yoelii nigeriensis isolated from infected mice (Mus musculus) (oral); assay type: functional; conditions: concentration not given here
T1 sequence (whole entry): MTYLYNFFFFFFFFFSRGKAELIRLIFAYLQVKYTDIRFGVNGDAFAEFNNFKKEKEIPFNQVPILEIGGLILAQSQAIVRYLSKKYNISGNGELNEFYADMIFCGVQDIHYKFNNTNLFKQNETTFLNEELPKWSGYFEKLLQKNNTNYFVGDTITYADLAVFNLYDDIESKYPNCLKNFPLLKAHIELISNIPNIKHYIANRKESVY
How it was run: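 Mice infected with P. yoelii nigeriensis were dosed orally at 15 mg/kg body wt for 5 days. Parasites were then isolated from blood by density-gradient centrifugation and saponin lysis. Glutathione-S-transferase (and heme oxygenase) activity is given as % inhibition.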

[27] = system: Plasmodium yoelii nigeriensis; test: In Vitro inhibition of Heme Oxygenase in Cell-free parasite Plasmodium yoelii at concentration 50 uM; assay type: functional; how it was run: as §3
Plasmodium berghei [28] = test: Hemozoin formation in chloroquine-resistant Plasmodium berghei
[29] = system: Plasmodium yoelii nigeriensis; test: Hemozoin formation in chloroquine-resistant Plasmodium yoelii at 15 mg/kg for 10 days
Plasmodium yoelii [30] = test: (§4) In vivo antimalarial activity as pretreatment parasitemia in chloroquine-resistant Plasmodium yoelii nigerienses infected Swiss Albino mice (Mus musculus); range 1-2%; assay type: functional
Plasmodium berghei [31] = test: Heme content in chloroquine-resistant Plasmodium berghei; assay type: functional
Plasmodium yoelii [32] = test: Heme content in chloroquine-sensitive Plasmodium yoelii; assay type: functional
Plasmodium yoelii [33] = test: In vivo antimalarial activity as parasitemia at days 6-10 in chloroquine-resistant Plasmodium yoelii nigerienses infected Swiss Albino mice (Mus musculus); range 70-80%; assay type: functional
Plasmodium yoelii [34] = test: In vivo antimalarial activity as pretreatment parasitaemia in chloroquine-resistant Plasmodium yoelii nigeriensis infected Swiss Albino mice (Mus musculus); range 1-2%; assay type: functional
[35] = system: Plasmodium yoelii nigeriensis; test: Hemozoin formation in chloroquine-sensitive Plasmodium yoelii
Plasmodium yoelii [36] = test: Evaluated for the Heme oxygenase in chloroquine-resistant Plasmodium yoelii which is treated with 15 mg/kg body weight of compound for 10 days;NA denotes no activity; assay type: functional, organism-based; design: dose 15 mg/kg
Plasmodium yoelii [37] = test: as §4; assay type: functional; remark: listed apart in the source

SMILES: CCN(CC)CCCN1CC/C(=C\c2ccc(OC)cc2)C1
- Mean survival time (Plasmodium yoelii [1]): 1
- Mean (Plasmodium berghei [2]): 344 pmol/mg
- Parasites (Plasmodium yoelii [3]): 2%
- Mean (Plasmodium berghei [4]): 80.2 nM/h/mg
- Mean (Plasmodium yoelii [5]): 172 pmol/mg
- Inhibition [6]: 100%
- Parasites (Plasmodium berghei [7]): 5%
- NI (Plasmodium yoelii [8]): No inhibition
- Mean survival time (Plasmodium berghei [9]): 22 days
- Mean survival time (Plasmodium yoelii [10]): 1
- Parasites (Plasmodium berghei [11]): >30%
- Parasites (Plasmodium berghei [12]): >30%
- Mean survival time (Plasmodium yoelii [13]): > 1 month
- Parasites (Plasmodium berghei [14]): 22%
- Mean (Plasmodium berghei [15]): 101 pmol/mg
- inhibition (Mus musculus): 21%
- Parasites (Plasmodium berghei [16]): 17%
- Parasites (Plasmodium yoelii [17]): 80%
- NS (Plasmodium yoelii [18]): No survivors
- NI (Plasmodium berghei [19]): No inhibition
- Mean (Plasmodium yoelii [20]): 109 pmol/mg
- Parasites (Plasmodium berghei [21]): 5%
- inhibition [22]: 48%
- NI [23]: No inhibition
- NS (Plasmodium yoelii [24]): No survivors
- Parasites (Plasmodium berghei [25]): 5%
- inhibition [26]: 99%
- inhibition [27]: 64%
- Mean (Plasmodium berghei [28]): 51.4 pmol/mg
- Mean [29]: 45.1 pmol/mg
- Parasites (Plasmodium yoelii [30]): 2%
- Mean (Plasmodium berghei [31]): 60.3 pmol/mg
- Mean (Plasmodium yoelii [32]): 218 pmol/mg
- Parasites (Plasmodium yoelii [33]): 80%
- Parasites (Plasmodium yoelii [34]): 2%
- Mean [35]: 109 pmol/mg
- NA (Plasmodium yoelii [36]): inactive
- Parasites (Plasmodium yoelii [37]): 2%

From ChEMBL document CHEMBL1133641, “A new class of potential chloroquine-resistance reversal agents for Plasmodia: syntheses and biological evaluation of 1-(3'-diethylaminopropyl)-3-(substituted phenylmethylene)pyrrolidines” (2000)
